# Test results: publication PMC7564327 (Acta Pharmaceutica Sinica. B, 2020)
# How the values were obtained:
# hOAT3 = target: T1, hOAT3 (Homo sapiens, UniProt Q8TCC7); assay: Inhibition of 3H-ES uptake in S2-hOAT3 cells; type: in vitro ADME; settings: for inhibition of the activity of hOAT3: 100 μmol/L IPT, ISP, 100 μg/mL AD extract, substrate 3H-ES
# T1 sequence (Q8TCC7 1-542): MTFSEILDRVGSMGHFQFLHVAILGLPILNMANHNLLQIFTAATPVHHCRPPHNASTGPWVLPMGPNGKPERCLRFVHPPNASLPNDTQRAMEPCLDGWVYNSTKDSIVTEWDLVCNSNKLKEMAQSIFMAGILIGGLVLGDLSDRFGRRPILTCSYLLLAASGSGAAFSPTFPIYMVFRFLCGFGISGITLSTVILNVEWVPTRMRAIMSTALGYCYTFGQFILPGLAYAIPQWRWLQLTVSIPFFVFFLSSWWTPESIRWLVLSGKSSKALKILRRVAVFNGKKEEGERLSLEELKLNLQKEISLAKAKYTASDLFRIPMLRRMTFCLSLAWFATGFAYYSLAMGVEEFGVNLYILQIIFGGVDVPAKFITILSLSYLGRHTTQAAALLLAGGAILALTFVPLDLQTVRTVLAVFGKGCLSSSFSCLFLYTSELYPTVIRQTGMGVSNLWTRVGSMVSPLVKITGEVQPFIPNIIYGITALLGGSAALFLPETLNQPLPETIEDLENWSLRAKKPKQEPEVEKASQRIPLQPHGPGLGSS
# Procedure, shortened: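 Test compounds were made as DMSO stocks (20 mmol/L, or 10 mg/mL for extract) and diluted in PBS to a final DMSO below 0.5%. Cells were exposed at 37 °C to probe plus or minus test compound. The probe was 5 μmol/L ¹⁴C-PAH for 5 min (hOAT1) or 50 nmol/L ³H-estrone sulfate for 2 min (hOAT3, hOATP2B1). Screens used 100 μmol/L (extract 100 mg/L); IC50 came from varied concentrations. Cells were then given three cold DPBS washes, lysed in 0.1 mol/L NaOH and read by scintillation counting. Data are mean ± SD, n = 3.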
# hOAT1 = target: T2, hOAT1 (Homo sapiens, UniProt Q4U2R8); assay: Cellular uptake in MDCK-hOAT1 vs Mock cells; type: in vitro ADME; settings: 100 μmol/L, substrate if >2-fold of wild type
# T2 sequence (Q4U2R8 1-563): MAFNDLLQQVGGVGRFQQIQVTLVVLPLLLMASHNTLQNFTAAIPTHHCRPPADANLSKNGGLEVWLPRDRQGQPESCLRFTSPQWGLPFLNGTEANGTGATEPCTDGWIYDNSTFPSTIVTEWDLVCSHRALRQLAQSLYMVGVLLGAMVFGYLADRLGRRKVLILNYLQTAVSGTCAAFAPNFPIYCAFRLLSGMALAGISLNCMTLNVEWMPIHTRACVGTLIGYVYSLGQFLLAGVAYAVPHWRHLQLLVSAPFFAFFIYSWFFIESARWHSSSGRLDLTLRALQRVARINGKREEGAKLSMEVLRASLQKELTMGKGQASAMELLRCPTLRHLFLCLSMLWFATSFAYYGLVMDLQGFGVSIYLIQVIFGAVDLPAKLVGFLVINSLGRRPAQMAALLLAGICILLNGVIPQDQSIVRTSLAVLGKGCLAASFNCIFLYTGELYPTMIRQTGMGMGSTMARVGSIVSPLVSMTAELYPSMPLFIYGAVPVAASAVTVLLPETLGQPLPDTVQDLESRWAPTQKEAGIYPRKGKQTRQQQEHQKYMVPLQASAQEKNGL
# Procedure, shortened: (§1)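 Transfected cells and matching Mock cells were seeded at 2 × 10⁵ cells/mL and grown 2 days. After a DPBS (pH 7.4) wash and 10 min preincubation at 37 °C, cells took up 100 μmol/L test compound for 2–5 min at 37 °C. Uptake was stopped with three ice-cold DPBS washes, followed by methanol extraction and HPLC–MS. Values were normalised to BCA protein and compared with Mock.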
# mOatp1a4 = assay: qRT-PCR of mOatp1a4 mRNA in liver of treated mice; type: in vivo; settings: mice given 20 mg/kg TDE with 20 mg/kg IPT, ISP or 200 mg/kg AD extract, 4 h
# hOATP1B3 = target: T3, hOATP1B3 (Homo sapiens, UniProt Q9NPD5); assay: Cellular uptake and kinetics in HEK293-hOATP1B3 vs Mock cells; type: in vitro ADME; settings: 100 μmol/L, substrate if >2-fold of wild type
# T3 sequence (Q9NPD5 1-702): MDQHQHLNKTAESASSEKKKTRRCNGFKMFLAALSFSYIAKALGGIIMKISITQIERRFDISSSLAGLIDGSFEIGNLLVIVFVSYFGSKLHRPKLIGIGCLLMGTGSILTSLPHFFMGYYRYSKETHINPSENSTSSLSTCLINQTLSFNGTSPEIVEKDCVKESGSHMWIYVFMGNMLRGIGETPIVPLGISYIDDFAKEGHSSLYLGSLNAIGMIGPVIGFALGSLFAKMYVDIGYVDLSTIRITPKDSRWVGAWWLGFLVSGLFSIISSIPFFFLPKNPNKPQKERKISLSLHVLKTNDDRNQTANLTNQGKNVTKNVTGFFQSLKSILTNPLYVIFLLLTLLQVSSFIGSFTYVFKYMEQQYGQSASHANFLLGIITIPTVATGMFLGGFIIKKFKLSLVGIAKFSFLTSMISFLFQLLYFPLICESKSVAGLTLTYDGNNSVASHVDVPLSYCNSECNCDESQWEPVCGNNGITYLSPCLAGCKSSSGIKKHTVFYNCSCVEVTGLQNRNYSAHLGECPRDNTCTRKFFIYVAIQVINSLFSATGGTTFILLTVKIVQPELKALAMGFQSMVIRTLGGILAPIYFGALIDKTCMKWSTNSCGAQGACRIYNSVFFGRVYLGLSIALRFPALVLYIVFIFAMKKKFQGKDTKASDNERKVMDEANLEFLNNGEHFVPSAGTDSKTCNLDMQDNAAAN
# Procedure, shortened: as §1
Structure (SMILES),IC50 (hOAT3),inhibition of the activity of hOAT3 (hOAT3),"accumulation in MDCK-hOAT1, fold higher than in MDCK-Mock (hOAT1)","mRNA level of mOatp1a4 decreased to, compared to TDE alone (mOatp1a4)",accumulation in HEK293-hOATP1B3 vs HEK293 wild type (hOATP1B3)
"CC(C)=CCOc1c2occc2cc2ccc(=O)oc12 [IPT, imperatorin]",2.74 µM,significantly inhibited,~4.92 fold,36%,no significant differences
"CC(C)=CCOc1c2ccoc2cc2oc(=O)ccc12 [ISP, isoimperatorin]",11.7 µM,significantly inhibited,~3.40 fold,61%,no significant differences
